PP1 inh: PP1-alpha (human) inhibition in PP5 counter-screen; purified PP1alpha, OMFP fluorescence; inhibition, % at 6.7 µM; actives 0.9% (n = 320,000);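 active means inhibition above the mean inhibition of all tested compounds plus 3 SD, computed separately for each screening campaign, cut at about 15% in these data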
Target sequence (P62136 whole entry, looked up): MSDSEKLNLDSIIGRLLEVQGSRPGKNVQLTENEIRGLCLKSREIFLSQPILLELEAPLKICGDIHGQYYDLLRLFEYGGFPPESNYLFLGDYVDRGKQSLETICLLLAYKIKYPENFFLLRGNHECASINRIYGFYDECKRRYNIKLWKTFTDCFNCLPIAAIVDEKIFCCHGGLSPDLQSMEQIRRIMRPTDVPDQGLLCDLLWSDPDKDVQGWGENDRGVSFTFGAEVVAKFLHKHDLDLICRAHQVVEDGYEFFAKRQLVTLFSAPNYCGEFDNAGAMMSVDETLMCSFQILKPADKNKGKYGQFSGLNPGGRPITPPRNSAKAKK
PP5 inh: PP5 (human) phosphatase inhibition; AID 1987; P53041; actives 0.18% (n = 320,000); inhibition, % at 6.7 µM; purified PP5c, OMFP substrate fluorescence;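 active means inhibition above the campaign's mean inhibition across all tested compounds plus 3 SD, cut at about 9.5% in these data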;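 further: 0% = DMSO only and 100% = 100 µM cantharidin control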
ZTA DNA inh: counter-screen for EBNA-1 inhibitors: inhibitors of Epstein-Barr virus ZTA | P03206 | ZTA-DNA binding, fluorescence polarization | inhibition, % at 11 µM | actives 0.15% (n = 320,000) | AID 2234; in the data active means inhibition above about 33%
Target sequence (P03206 whole entry, looked up): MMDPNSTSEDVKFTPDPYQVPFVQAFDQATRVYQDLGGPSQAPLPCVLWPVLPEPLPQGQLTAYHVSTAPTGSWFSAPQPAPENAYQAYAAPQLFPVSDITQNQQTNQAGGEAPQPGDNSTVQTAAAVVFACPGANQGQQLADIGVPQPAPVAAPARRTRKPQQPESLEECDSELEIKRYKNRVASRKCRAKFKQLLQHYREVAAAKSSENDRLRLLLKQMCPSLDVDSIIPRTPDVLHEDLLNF
EBNA-1 inh: blocks EBNA-1 binding to DNA; EBNA-1 DNA binding, fluorescence polarization; inhibition, % at 14.8 µM; actives 0.34% (n = 300,000); AID 1950; in the data active means inhibition above about 28%
HCV core dimer: blocks dimerization of HCV core protein; actives 0.33% (n = 300,000); TR-FRET GST/Flag-core106 dimerization, 1536-well; AID 1899; inhibition, % at 5 µM;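 active means inhibition above the mean of all tested compounds plus 3 SD, set per screening campaign, cut at about 45% in these data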
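test system = GST/Flag-tagged HCV core106 proteins | probe or stimulus = Eu donor and XL665 acceptor anti-tag antibodies | times = compound-protein-antibody incubation 4 h at 22.5 °C | signal = TR-FRET, excitation 340 nm, emission 617 and 671 nm | measure = percent inhibition of core106 dimerization signal | controls = wells lacking GST-core106 and wells with excess unlabelled core106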
An asterisk follows results filed as active; i = inactive; / = no result given; + = active, no number. This is a sample that favours compounds with a hit; in the whole collection about 1.7% have one here.

SMILES	PP1 inh	PP5 inh	ZTA DNA inh	EBNA-1 inh	HCV core dimer
Nc1ccc2oc3ccccc3c2c1	4	3	-12	1	-7
COC(=O)c1csc(S(=O)(=O)N2CCOCC2)c1OC	-2	1	12	3	-4
NS(=O)(=O)c1ccc(CCNC(=O)C2CC(=O)N(Cc3ccccc3Cl)C2)cc1 (stereo not given)	1	0	0	/	/
CC1(OC(=O)C2CCCC2)C(=O)C=C2C=C(c3ccsc3)N(CCc3c[nH]c4ccccc34)C=C2C1=O (stereo not given)	17*	2	3	10	27
COC(=O)COc1ccc2c(=O)c(-c3ccccc3OC)coc2c1	-1	-1	11	5	2
COc1ccccc1N(C)S(=O)(=O)c1ccc(C)c(C(=O)NCc2ccccn2)c1	-3	-1	1	/	/
CCCNC(=O)c1ccc2nc(-c3ccccc3)c(-c3ccccc3)nc2c1	-1	0	12	0	8
CCCCN1C(=O)c2ccc(C(=O)NC3(C)CCS(=O)(=O)C3)cc2C1=O (stereo not given)	-1	1	-8	/	/
COc1ccc(C)cc1NC(=O)C1CCCN(S(=O)(=O)c2ccc(-n3cnnn3)cc2)C1 (stereo not given)	-1	3	-9	-18	0
C=CCn1c(CSc2ccccc2[N+](=O)[O-])n[nH]c1=S	0	2	-8	-1	65*
Cc1nn(-c2ccccc2)c(C)c1/C=N/NC(=O)CSc1nnc(SCc2cccc3ccccc23)s1	16*	2	-5	18	16
CN1CCN(c2nc3c(c(=O)[nH]c(=O)n3C)n2Cc2ccccc2)CC1	3	0	10	-3	-2
CC(C)[C@H](NS(=O)(=O)c1ccccc1)C(=O)OCC(=O)N1N=C(c2ccc(Cl)cc2)CC1c1ccco1 (stereo not given in full)	16*	5	-15	4	40
CC(C)CN(C(=O)COc1ccc([N+](=O)[O-])cc1)c1c(N)n(CC(C)C)c(=O)[nH]c1=O	-1	-1	5	/	/
CSc1ccc(/C=C/C(=O)c2c(O)cc(C)oc2=O)cc1	11	1	10	-1	32
c1ccc(-c2nc(N3CCOCC3)c3ccccc3n2)nc1	0	4	3	-6	2
COc1ccccc1NC(=O)c1sc2nc(-c3ccco3)ccc2c1N	10	4	4	-7	29
Cc1ccccc1-n1c(SCC(=O)N/N=C/c2sccc2C)nc2ccccc2c1=O	9	4	-8	-2	28
COC(=O)c1onc(-c2c(Cl)cccc2Cl)c1C(=O)OC	0	-1	3	0	-5
CCn1c(SCC(=O)Nc2sc3c(c2C#N)CCCC3)nnc1-c1ccco1	1	4	-3	0	9
CC12CCC(C/C1=N/O)C2(C)CBr (stereo not given)	-3	1	3	-7	-2
CC(C)c1ccc(S(=O)(=O)/N=C2\C=C(NS(=O)(=O)c3ccccc3)C(=O)c3ccccc32)cc1	0	3	4	-4	1
CCCCn1c(NC(=O)c2ccc(F)cc2)c(C#N)c2nc3ccccc3nc21	5	14*	10	-19	10
Cc1ccc(N=Cc2c(O)n(-c3ccc4c(c3)OCO4)c(=O)c3ccccc23)cc1	-3	3	-8	-1	62*
CCOc1ccc(/C=N/NC(=O)c2cc3c(OC)cccc3[nH]2)cc1	16*	-1	1	6	-1
SMILES	PP1 inh	PP5 inh	ZTA DNA inh	EBNA-1 inh	HCV core dimer
Cc1nn(-c2ccccc2)c(Cl)c1/C=C1\SC(=S)N(CCCCCC(=O)O)C1=O	16*	1	3	7	20
O=C(CCC(=O)c1ccc[nH]1)c1ccc(Cl)cc1	2	1	-3	-5	53*
CCSc1nsc(NC(=O)Nc2cccc(F)c2)n1	14	-1	-21	-7	-7
N#CC1=C(N)OC2=C(CC/C2=C\c2ccc(F)cc2)C1c1ccc(F)cc1 (stereo not given)	1	-2	9	5	52*
O=C(COC(=O)C1CC2C=CC1C2)NCc1ccco1 (stereo not given)	1	-2	11	5	76*
O=C(CSc1nnc(-c2ccco2)n1Cc1ccccc1)NC(=O)NCc1ccccc1	5	3	4	-10	27
C#CCn1c(=NC(=O)c2ccc(Br)s2)sc2cccc(OC)c21	16*	0	11	5	-65
Brc1cc(Br)c2nc(-c3cccs3)ccc2c1	-2	-2	-1	-4	48*
O=S(=O)(Nc1nc(-c2sccc2Cl)cs1)c1cc(Cl)ccc1Cl	19*	2	3	26	20
Cc1ccc(CS(=O)(=O)CC(C)(O)c2ccc(Cl)cc2)cc1 (stereo not given)	2	1	4	6	10
O=C(CCCn1nnnc1CN1CCOCC1)N1CCN(c2ccccc2F)CC1	15*	0	-2	-7	-4
Cn1c(=O)c2c(ncn2CC(=O)Nc2nc(-c3ccccc3Cl)cs2)n(C)c1=O	-2	-1	-9	27*	0
S=c1nc(Cc2ccc(Cl)cc2)[nH]c2ccccc12	1	0	-3	9	54*
O=C(Nc1ccc(Cl)cc1)Nc1ccc(N2CCCC2)c(S(=O)(=O)Nc2ccccc2Cl)c1	17*	3	15	9	19
NC(=S)N/N=C/c1ccc(-c2ccc([N+](=O)[O-])cc2)o1	2	0	-13	-6	50*
COc1cccc2cc(C(=O)C3=C(O)C(=O)N(CCN4CCOCC4)C3c3cccc(Cl)c3)oc12 (stereo not given)	23*	-2	5	11	12
CCc1ccc(N2CC(C(=O)OCc3nc4ccsc4c(=O)[nH]3)CC2=O)cc1 (stereo not given)	-1	-2	1	/	/
NC(=O)c1ccc(C(F)(F)F)n(Cc2ccc(F)c(F)c2)c1=O	3	4	-19	-18	-6

Source: PubChem (The Scripps Research Institute Molecular Screening Center)
